This is an account of results in ChEMBL document CHEMBL1159045, “Design and pharmacophore modeling of biaryl methyl eugenol analogs as breast cancer invasion inhibitors” (Bioorg Med Chem, 2010).

One data set concerns MCF7. As to the kind of experiment: Cytotoxicity against human MCF7 cells at 10 to 50 uM after 75 hrs by MTT assay. To be noted: mcf7, 72 h, in the assay text read “72 hrs” for “75 hrs”. The format is cell-based. In outline:
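MCF-7 seeded at 12,000 cells/well and stabilized 24 h at 37 °C, 5% CO2. Treated in triplicate for 72 h at 37 °C, 5% CO2, 85% humidity. MTT (2.5 mg/mL) added for 4 h, then formazan dissolved in isopropanol overnight at rt in the dark. OD read at 570 nm against a cell-free blank; cell number from calibration curve. Colchicine positive control, DMSO vehicle.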
(In general: Tetrazolium assays rely on reduction of a dye to a coloured formazan, in cell work by metabolically active cells.)

The subject of data set [1] is MDA-MB-231. As to the kind of experiment: Antiinvasive activity in human MDA-MB-231 cells by BME cell invasion assay. The data set is classed as functional, cell-based. In outline: (§1)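 Cultrex 96-well BME invasion kit, Boyden-type chamber with 8 µm PET membrane coated with basement membrane extract; MDA-MB-231 cells exposed to 1–4 μM for 24 h, 10% FBS as chemoattractant in the lower chamber. Invaded cells labelled with calcein-AM and read at ex 485/em 520 nm. RFU converted to cell number by standard curve. % invasion = cells through BME / cells migrating through uncoated membrane. Colchicine as positive control, DMSO vehicle.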

Data set [2] deals with MDA-MB-231. As to the kind of experiment: Cytotoxicity against human MDA-MB-231 cells at 10 to 50 uM after 75 hrs by MTT assay. Conditions: mda-mb-231, 72 h, in the assay text read “72 hrs” for “75 hrs”. The format is cell-based. An outline of the steps:
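MDA-MB-231 seeded at 15,000 cells/well and stabilized 24 h at 37 °C, 5% CO2. Triplicate doses applied for 72 h at 37 °C, 5% CO2, 85% humidity. MTT (2.5 mg/mL) added for 4 h, then formazan dissolved overnight at rt in the dark with detergent reagent. OD at 570 nm against a cell-free blank; cells/well from calibration curve. Colchicine positive control, DMSO vehicle.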

Data set [3] relates to MDA-MB-231. As to the kind of experiment: Antiinvasive activity in human MDA-MB-231 cells assessed as cell invasion at 4 uM by BME cell invasion assay. The data set is classed as functional. An outline of the steps:
as §1

Data set [4] concerns MDA-MB-231. As to the kind of experiment: Antiinvasive activity in human MDA-MB-231 cells assessed as cell invasion at 2 uM by BME cell invasion assay. The format is functional. An outline of the steps: as §1

Take `C=C(Cc1ccc(OC)c(OC)c1)c1ccccc1OC(C)=O`: the results for the Activity result in the data set on MCF7, in the data set with MDA-MB-231 [1] and in the data set on MDA-MB-231 [2] were “Non-toxic”, “Dose-dependent effect” and “Non-toxic”, respectively.

For `COc1ccc(/C=C/Cc2ccc(OC)c(OC)c2)cc1`, the values for the Activity with MDA-MB-231 [3], in the data set with MDA-MB-231 [1] and with MDA-MB-231 [2] were 13.7%, “Dose-dependent effect” and “Non-toxic”, respectively.

Consider `C=C(Cc1ccc(OC)c(OC)c1)c1cc(OC)c(OC)c(OC)c1`, for which the values for the Activity entry with MDA-MB-231 [1] and in the data set on MDA-MB-231 [2] were “Dose-dependent effect” and “Non-toxic”, respectively.

For `COc1ccc(C/C=C/c2c(C)cccc2C)cc1OC`, the Activity result was “Dose-dependent effect” with MDA-MB-231 [1] and “Non-toxic” in the data set on MDA-MB-231 [2].

Regarding `COc1ccc(C(=O)CCc2cc(OC)c(OC)c(OC)c2)cc1OC`, the Activity result in the data set on MDA-MB-231 [1] was “Dose-dependent effect”; in the data set on MDA-MB-231 [2], “Non-toxic”.

Take `COc1ccc(C/C=C\c2ccccc2OC(C)=O)cc1OC`: the Activity result was “Non-toxic” in the data set with MCF7, 9% in the data set on MDA-MB-231 [3], “Dose-dependent effect” in the data set with MDA-MB-231 [1] and “Non-toxic” in the data set on MDA-MB-231 [2].

As to `COc1ccc(C(=O)/C=C/c2cc(OC)c(OC)c(OC)c2)cc1OC`, the Activity in the data set on MDA-MB-231 [4] is 8.5%; with MDA-MB-231 [1], “Dose-dependent effect”; with MDA-MB-231 [2] it was “Non-toxic”.

For `COc1ccc(/C=C/Cc2cc(OC)c(OC)c(OC)c2)cc1OC`, the Activity in the data set on MDA-MB-231 [3] is 11%; in the data set on MDA-MB-231 [1], “Dose-dependent effect”; in the data set with MDA-MB-231 [2], “Non-toxic”.

Take `COc1ccc(/C=C\Cc2c(C)cccc2C)cc1OC`: the Activity entry in the data set with MDA-MB-231 [1] is “Dose-dependent effect”; in the data set with MDA-MB-231 [2], “Non-toxic”.

For `COc1ccc(C/C=C/c2ccc(OC)c(OC)c2)cc1`, the figures for the Activity result with MDA-MB-231 [1] and with MDA-MB-231 [2] were “Dose-dependent effect” and “Non-toxic”, respectively.

With `C=C(Cc1ccc(OC)c(OC)c1)c1ccc(OC)cc1`, the Activity entry with MDA-MB-231 [1] is “Dose-dependent effect”; in the data set with MDA-MB-231 [2], “Non-toxic”.

In the case of `COc1ccc(C/C=C/c2cc(OC)c(OC)c(OC)c2)cc1OC`, the values for the Activity entry with MDA-MB-231 [1] and in the data set on MDA-MB-231 [2] were “Dose-dependent effect” and “Non-toxic”, respectively.

As for `COc1cc2c(c(OC)c1OC)-c1ccc(OC)c(=O)cc1[C@@H](NC(C)=O)CC2` [COLCHICINE], in the data set with MDA-MB-231 [3], the Activity was determined as 8.9%.

In the case of `COc1ccc(/C=C/Cc2ccccc2OC(C)=O)cc1OC`, the Activity result in the data set with MCF7 is “Non-toxic”; in the data set with MDA-MB-231 [1] it was “Dose-dependent effect”; with MDA-MB-231 [2] it was “Non-toxic”.

For the compound `COc1ccccc1C/C=C/c1ccc(OC)c(OC)c1`, the Activity entry with MDA-MB-231 [1] was “Dose-dependent effect”; in the data set with MDA-MB-231 [2], “Non-toxic”.
